The target in test [1] is Prostaglandin G/H synthase 1 (Homo sapiens, UniProt P23219). The experiment in a line: Inhibition of COX1-mediated […] in human platelets assessed as residual activity by measuring formation of 12-HHT from arachidonic acid preincubated at 10 uM for 5 mins measured after 5 mins by RP-HPLC analysis relative to control; values are per cent of control.
Test [2] has as its system Monocyte. Put plainly: Inhibition of thromboxane B2 formation in LPS-stimulated human monocytes preincubated for 15 mins before arachidonic acid substrate addition measured after 30 mins by UPLC-MS/MS analysis. The test is classed as functional, cell-based. The essentials: (§1)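 Fresh human monocytes (adherence-isolated, >85% CD14+; 5 × 10⁶/well) primed with LPS 1 μg/mL for 24 h. Washed, 15 min preincubation, then 2.5 μM A23187 plus 20 μM arachidonic acid for 30 min. Eicosanoids extracted and measured by UPLC-MS/MS, normalized to PGB1 as relative intensities. Two to three independent experiments.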

The subject of test [3] is Monocyte. Put plainly: Inhibition of 11-HETE formation in LPS-stimulated human monocytes preincubated for 15 mins before arachidonic acid substrate addition measured after 30 mins by UPLC-MS/MS analysis. Type of test: functional, cell-based. In outline:
as §1

The test system of test [4] is Mus musculus. Put plainly: Antiinflammatory activity in zymosan-induced peritonitis CD1 mouse model assessed as suppression of LTB4 level at 10 mg/kg, ip administered 30 mins before challenge measured 4 hrs post zymosan challenge relative to control.
Test [5] deals with T1, Prostaglandin G/H synthase 2 (Homo sapiens, UniProt P35354).
T1 sequence (P35354 whole entry): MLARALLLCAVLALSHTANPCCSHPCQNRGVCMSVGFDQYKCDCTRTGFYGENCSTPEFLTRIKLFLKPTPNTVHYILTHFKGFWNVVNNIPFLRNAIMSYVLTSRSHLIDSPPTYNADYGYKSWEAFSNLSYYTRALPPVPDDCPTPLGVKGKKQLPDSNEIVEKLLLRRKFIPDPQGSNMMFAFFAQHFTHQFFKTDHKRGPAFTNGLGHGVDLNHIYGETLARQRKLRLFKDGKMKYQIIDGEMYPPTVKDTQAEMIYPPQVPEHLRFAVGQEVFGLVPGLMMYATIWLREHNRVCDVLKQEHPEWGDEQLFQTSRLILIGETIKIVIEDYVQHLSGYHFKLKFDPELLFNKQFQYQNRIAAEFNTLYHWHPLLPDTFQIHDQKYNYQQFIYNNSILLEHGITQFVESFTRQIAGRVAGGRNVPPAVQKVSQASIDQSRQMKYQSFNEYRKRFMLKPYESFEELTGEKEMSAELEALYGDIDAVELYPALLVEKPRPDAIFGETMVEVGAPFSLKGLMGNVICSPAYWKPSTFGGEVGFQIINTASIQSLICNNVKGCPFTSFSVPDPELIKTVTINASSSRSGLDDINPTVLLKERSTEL
Put plainly: Inhibition of COX2-mediated PGF2alpha formation in LPS-stimulated human monocytes preincubated for 15 mins before arachidonic acid substrate addition measured after 30 mins by UPLC-MS/MS analysis. The test is classed as cell-based.

Test [6] concerns Mus musculus. Put plainly: Antiinflammatory activity in zymosan-induced peritonitis CD1 mouse model assessed as suppression of LTC4 level at 10 mg/kg, ip administered 30 mins before challenge measured 30 mins post zymosan challenge relative to control. The test is classed as functional. As to conditions: route intraperitoneal. The essentials: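 Male CD-1 mice (33−39 g, 8−9 weeks; n = 5−11 per group) dosed ip in 0.5 mL 0.9% saline with 2% DMSO 30 min before ip zymosan (0.5 mL of 2 mg/mL in saline). Killed by CO2 30 min after zymosan, peritoneum lavaged with 3 mL cold PBS pH 7.4. Cysteinyl-LTs in exudate supernatant by enzyme immunoassay; % inhibition vs vehicle.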

Test [7] deals with T1, Prostaglandin G/H synthase 2. Put plainly: Inhibition of COX2-mediated PGD2 formation in LPS-stimulated human monocytes preincubated for 15 mins before arachidonic acid substrate addition measured after 30 mins by UPLC-MS/MS analysis. The test is classed as cell-based.

Prostaglandin G/H synthase 1, sequence (P23219 whole entry): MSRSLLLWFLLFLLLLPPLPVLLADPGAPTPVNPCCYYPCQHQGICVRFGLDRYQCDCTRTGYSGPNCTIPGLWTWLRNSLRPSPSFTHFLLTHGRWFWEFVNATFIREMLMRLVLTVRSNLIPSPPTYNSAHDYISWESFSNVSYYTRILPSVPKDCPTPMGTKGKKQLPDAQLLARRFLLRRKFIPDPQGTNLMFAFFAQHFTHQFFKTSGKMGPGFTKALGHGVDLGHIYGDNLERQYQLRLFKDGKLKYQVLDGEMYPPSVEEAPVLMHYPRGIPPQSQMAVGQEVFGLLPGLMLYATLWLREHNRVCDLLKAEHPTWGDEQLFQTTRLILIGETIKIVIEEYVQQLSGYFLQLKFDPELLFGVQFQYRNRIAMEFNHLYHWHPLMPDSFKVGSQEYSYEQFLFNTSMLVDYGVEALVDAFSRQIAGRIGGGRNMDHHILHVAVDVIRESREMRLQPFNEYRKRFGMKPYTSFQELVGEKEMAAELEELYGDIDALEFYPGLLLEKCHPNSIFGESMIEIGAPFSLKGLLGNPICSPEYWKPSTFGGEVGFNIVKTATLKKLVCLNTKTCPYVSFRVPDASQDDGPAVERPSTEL

Usually residual activity stands for the activity still measured, relative to the control. Regarding `COc1cc(/C=C/c2cc(/C=C/c3ccc(O)c(OC)c3)[nH]n2)ccc1O` [CURCUMIN PYRAZOLE], the residual activity in test [1] worked out at 82.3%.
One may read the IC50 as the point on the concentration scale where inhibition reaches its midpoint. Higher therefore signals lower potency. Consider `COc1cc(/C=C/C(=O)CC(=O)/C=C/c2ccc(O)c(OC)c2)ccc1O` [CURCUMIN], for which the IC50 in the test on Monocyte [2] and with Monocyte [3] was 1200 nM throughout.
A word on the inhibition in vivo: it is the percentage by which the read-out fell short of the control. In the case of `COc1cc(/C=C/c2cc(/C=C/c3cc(CC=C(C)C)c(O)c(OC)c3)[nH]n2)cc(CC=C(C)C)c1O`, the figures for the inhibition in vivo at 10 mg/kg in the test on Mus musculus [4] and in the test on Mus musculus [6] were 61% and 92%, respectively. Besides, the IC50 in test [5] and in test [7] was over 10000 nM each time.

(Values after ChEMBL document CHEMBL3286393 (J Med Chem, 2014).)
